From ChEMBL document CHEMBL4041550, “Structure-Activity Relationship Study of QL47: A Broad-Spectrum Antiviral Agent” (ACS Med Chem Lett, 2017)
Calls of active or inactive are those of the source. The calls are words filed in the database; no cut-off is given here.

Key:
[1] = Cytotoxicity against human HuH7 cells measured after 24 hrs by CellTiter-Glo luminescent cell viability assay; type: cell-based, Huh-7
In short: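 DENV2-infected Huh7 cells treated across a concentration range; cell viability read 24 h later. CC50 (50% cytotoxicity) derived by non-linear regression; mean ± SD of experimental duplicates, n ≥ 2 repeats.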

dengue virus type 2 [2] = assay: Antiviral activity against Dengue virus serotype 2 replicon harboring GVD mutant infected in HuH7 cells assessed as reduction in viral RNA translation at 2 uM measured at 6 hrs post infection by luciferase reporter gene assay relative to control; type: functional; set-up: scale not given: the % may be the effect or the level left
In short: (§1)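 Huh7 cells transfected with in vitro-transcribed nonreplicative DENV2(GVD) reporter replicon RNA, then treated immediately with compound at 2 or 10 μM. Intracellular firefly luciferase activity read 6 h post-transfection as a measure of RNA translation and expressed relative to DMSO-treated samples. Mean ± SD of experimental duplicates, n = 3 repeats.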

[3] = Half life in mouse hepatic microsomes at 1 uM in presence of NADPH by LC-MS/MS method; type: ADME, Microsome; details: liver microsomes
In short: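 Compound incubated with mouse liver microsomes; half-life (T1/2, min) of the compound reported as a measure of metabolic stability.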

dengue virus type 2 [4] = assay: Antiviral activity against Dengue virus serotype 2 strain New Guinea C infected in HuH7 cells assessed as reduction in log-fold change by measuring focus forming unit at 2 uM measured at 24 hrs post infection by focus forming assay relative to control; type: functional, Thailand/NGS-C/1944
In short: (§2)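 DENV2-infected Huh7 cells treated with compound at 2 or 10 μM. Infectious virus secreted into culture supernatants at 24 h post-infection/treatment was titred by focus-forming assay. Result expressed as log-fold change relative to DMSO treatment.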

dengue virus type 2 [5] = assay: Antiviral activity against Dengue virus serotype 2 strain New Guinea C infected in HuH7 cells assessed as reduction in log-fold change by measuring focus forming unit at 10 uM measured at 24 hrs post infection by focus forming assay relative to control; type: functional, Thailand/NGS-C/1944; in short: as §2
dengue virus type 2 [6] = assay: Antiviral activity against Dengue virus serotype 2 replicon harboring GVD mutant infected in HuH7 cells assessed as reduction in viral RNA translation at 10 uM measured at 6 hrs post infection by luciferase reporter gene assay relative to control; type: functional; set-up: scale not given: the % may be the effect or the level left; in short: as §1
dengue virus type 2 [7] = assay: Antiviral activity against Dengue virus serotype 2 strain New Guinea C infected in HuH7 cells at […] to 10 uM measured at 24 hrs post infection by focus forming assay; type: functional, cell-based; details: Thailand/NGS-C/1944
In short: (§3)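 Huh7 cells infected with DENV2, then treated with compound; screened at 2 and 10 μM. Infectious virus secreted into supernatant at 24 h post-infection/treatment titrated by focus-forming assay; expressed as log-fold change relative to DMSO. IC90 (1-log10 drop in infectious progeny) from concentration range by non-linear regression; mean ± SD of experimental duplicates, n ≥ 2 repeats.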

Enterovirus C = assay: Antiviral activity against Polio virus Chat infected in Vero cells at 4 uM measured at 12 hrs post infection by crystal violet staining based plaque formation assay; type: functional, cell-based
In short: (§4)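 Vero cells infected with poliovirus or VSV, then treated with 4 μM compound for 12 h (poliovirus) or 6 h (VSV). Infectious virus released to supernatants quantified by plaque-forming assay, plotted relative to DMSO-treated samples. Mean ± SD of experimental duplicates, n ≥ 2 repeats.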

dengue virus type 2 [8] = assay: Antiviral activity against Dengue virus serotype 2 strain New Guinea C infected in HuH7 cells measured at 24 hrs post infection by focus forming assay; type: functional; details: Thailand/NGS-C/1944, Huh-7, 24 h
In short: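 Huh7 cells infected with DENV2, then treated with a range of compound concentrations. Viral yield measured 24 h later by titration of infectious particles in supernatants; in parallel, cell viability measured. IC90 (1-log10 reduction in infectious progeny) and CC50 derived by non-linear regression. Mean ± SD of experimental duplicates, n ≥ 2 repeats.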

[9] = test system: Vesicular stomatitis Indiana virus; assay: Antiviral activity against Vesicular stomatitis virus Indiana infected in Vero cells at 4 uM measured at 6 hrs post infection by crystal violet staining based plaque formation assay; type: functional, cell-based; in short: as §4
Kunjin virus = assay: Antiviral activity against West Nile virus Kunjin infected in HuH7 cells at 2 uM measured at 24 hrs post infection by crystal violet staining based plaque formation assay; type: functional, cell-based
In short: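 Huh7 cells infected with West Nile virus, then treated with 2 μM for 24 h. Infectious virus released to supernatants quantified by plaque assay and plotted relative to DMSO-treated samples; mean ± SD of experimental duplicates, n ≥ 2 repeats.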

Vero = assay: Antiviral activity against Respiratory syncytial virus A2 infected in Vero cells at 2.5 uM pretreated for 7 days followed by viral infection by crystal violet staining based plaque formation assay; type: functional, cell-based; details: Human respiratory syncytial virus A2
dengue virus type 2 [10] = assay: Antiviral activity against Dengue virus serotype 2 strain New Guinea C infected in HuH7 cells at < 10 uM measured at 24 hrs post infection by focus forming assay; type: functional, cell-based; details: Thailand/NGS-C/1944; in short: as §3

Row | Structure (SMILES) | CC50 at 24 h [1] | Activity (dengue virus type 2 [2]) | half-life at 1 µM [3] | Activity (dengue virus type 2 [4]) | Activity (dengue virus type 2 [5]) | Activity (dengue virus type 2 [6]) | Activity (dengue virus type 2 [7]) | Activity (Enterovirus C) | IC90 (dengue virus type 2 [8]) | Activity [9] | Activity (Kunjin virus) | Activity (Vero) | Activity (dengue virus type 2 [10])
1 | C=CC(=O)Nc1cc(-n2c(=O)ccc3cnc4ccc(-c5ccc(N)nc5)cc4c32)ccc1C | 75 µM | 44% | 6.4 min | 0.8 log10FFU/ml | 4 log10FFU/ml | 75% |  |  |  |  |  |  | 
2 | C=CC(=O)Nc1cc(-n2c(=O)ccc3ccc4ccc(-c5ccc6ccncc6c5)cc4c32)ccc1C | 75 µM | 82% | 9 min | 1.9 log10FFU/ml | 4 log10FFU/ml | 94% |  |  |  |  |  |  | 
3 | C=CC(=O)Nc1cc(-n2c(=O)ccc3cnc4ccc(Nc5cnn(C)c5)cc4c32)ccc1C | 107 µM | 23% | 7.9 min | 0 log10FFU/ml | 0.4 log10FFU/ml | 24% |  |  |  |  |  |  | 
4 | C=CC(=O)Nc1cc(-n2c(=O)ccc3cnc4ccc(-c5cnn(C)c5)cc4c32)ccc1C(=O)O | > 160 µM | 3% |  | 0 log10FFU/ml | 0 log10FFU/ml | 19% |  |  |  |  |  |  | 
5 | C=CC(=O)Nc1cc(-n2c(=O)ccc3cnc4ccc(-c5cnn(C)c5)cc4c32)ccc1OCCNC(C)=O | 99 µM | 39% |  | 1.1 log10FFU/ml | 4 log10FFU/ml | 90% |  |  |  |  |  |  | 
6 | C=CC(=O)Nc1cc(-n2c(=O)ccc3ccc4ccc(-c5cnn(C)c5)cc4c32)ccc1C | > 160 µM | 76% | 4 min | 4 log10FFU/ml | 4 log10FFU/ml | 95% |  |  |  |  |  |  | 
7 | Cc1c(NC(=O)c2ccc(C(C)(C)C)cc2)cccc1-c1cn(C)c(=O)c(Nc2ccc(C(=O)N3CCOCC3)cc2)n1 |  |  |  |  |  |  | inactive |  |  |  |  |  | 
8 | C=CC(=O)Nc1cc(-n2c(=O)ccc3ccc4ccc(-c5cn[nH]c5)cc4c32)ccc1C | 29 µM | 39% | 4 min | 2 log10FFU/ml | 4 log10FFU/ml | 79% |  |  |  |  |  |  | 
9 | C=CC(=O)N1CCc2ccc(-n3c(=O)n(C)c4cnc5ccc(-c6cnn(C)c6)cc5c43)cc21 | 79 µM | 94% | 2 min | 2.5 log10FFU/ml | 4 log10FFU/ml | 99% |  |  |  |  |  |  | 
10 | C=CC(=O)Nc1cc(-n2c(=O)ccc3cnc4ccc(N5CCOCC5)cc4c32)ccc1C | 103 µM | 0% | 9 min | 0.1 log10FFU/ml | 1.2 log10FFU/ml | 23% |  |  |  |  |  |  | 
11 | C=CC(=O)N1CCc2ccc(-n3c(=O)ccc4cnc5ccc(-c6cnn(C)c6)cc5c43)cc21 | 67 to 68 µM | 94% | 1.2 min | 4 log10FFU/ml | 4 log10FFU/ml | 98% |  | Active | 0.343 µM | Active | Active | Active | 
12 | C=CC(=O)N1CCc2ccc(-n3c(=O)ccc4cnc5ccc(-c6ccc(S(=O)(=O)NC(C)(C)C)cc6)cc5c43)cc21 | 13 µM | 81% | 2.3 min | 0 log10FFU/ml | 1.9 log10FFU/ml | 100% |  |  |  |  |  |  | 
13 | CCC(=O)N1CCc2ccc(-n3c(=O)ccc4cnc5ccc(-c6cnn(C)c6)cc5c43)cc21 |  |  |  |  |  |  |  |  |  |  |  |  | inactive
14 | C=CC(=O)Nc1cc(-n2c(=O)ccc3cnc4ccc(-c5cnn(C)c5)cc4c32)ccc1C | > 160 µM | 40% | 4.1 min | 1 log10FFU/ml | 4 log10FFU/ml | 34% |  |  |  |  |  |  | 
